# M1 ag: M1 muscarinic receptor agonism | CHO-M1 cells, Fluo-4 calcium fluorescence, agonist mode; active compounds read high | B-score at 10 µM | 64,000 compounds, 3% hits | AID 626;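 active = fluorescence rise, raw or as B-score row- and column-corrected plate score, outside the 99.7% band of its plate's samples, either direction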
# RORa activator: activators of human nuclear receptor RORA | activation, % at 10 µM | AID 560 | CHO-K1 Gal4-RORA LBD luciferase reporter, luminescence; percent increase over mock-subtracted basal signal | 65,000 compounds, 1.5% hits | P35398;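 active = activation above the mean of all tested compounds plus 3 SD, cut at about 49% in these data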;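 note: 0% = DMSO-treated RORA cells and 100% = added signal equal to DMSO minus mock-transfected cells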
# Target sequence (P35398 whole entry, looked up, the tested form may be a part): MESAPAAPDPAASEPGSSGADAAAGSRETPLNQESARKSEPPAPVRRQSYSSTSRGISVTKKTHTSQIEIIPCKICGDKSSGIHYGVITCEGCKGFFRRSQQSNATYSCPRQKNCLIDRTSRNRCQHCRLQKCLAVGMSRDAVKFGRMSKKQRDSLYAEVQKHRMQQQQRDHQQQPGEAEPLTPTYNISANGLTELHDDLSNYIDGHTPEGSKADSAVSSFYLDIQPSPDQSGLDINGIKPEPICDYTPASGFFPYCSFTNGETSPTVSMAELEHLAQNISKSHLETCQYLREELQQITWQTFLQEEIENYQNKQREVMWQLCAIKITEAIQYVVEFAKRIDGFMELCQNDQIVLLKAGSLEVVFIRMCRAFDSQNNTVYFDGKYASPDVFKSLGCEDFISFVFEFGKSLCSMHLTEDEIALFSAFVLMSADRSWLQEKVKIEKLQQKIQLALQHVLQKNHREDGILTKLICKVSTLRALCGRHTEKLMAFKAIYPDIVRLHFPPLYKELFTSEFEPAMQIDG
# D1 allo mod: allosteric modulators of human D1 dopamine receptor; HEK293 D1, CRE-luciferase, dopamine EC30 potentiation; actives deviate in either direction; 58,000 compounds, 5.9% hits; P21728; B-score at 10 µM;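 active = luminescence count or its row- and column-corrected plate score outside the 99.7% band of the plate's sample wells, on either side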
# SF-1 act: activators of human nuclear receptor SF-1. Q13285. CHO-K1 Gal4-SF-1 LBD luciferase reporter; % increase over DMSO SF-1-specific signal. activation, % at 10 µM. 65,000 compounds, 1.9% hits. AID 522;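 active = activation above the mean activation of all tested compounds plus 3 SD, cut at about 50% in these data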
#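 Assay system – CHO-K1 cells with Gal4–hSF-1 LBD chimera plus Gal4-driven luciferase · Quantity – 4,000 cells per well · Times – compound added 1 h post-seeding, 20 h exposure at 37 °C, 5% CO2 · Measured by – luciferase light emission · Benchmarks – DMSO and mock-transfected background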
# M1 antag: M1 muscarinic receptor (rat) antagonism. AID 628. P08482. CHO-M1 cells, Fluo-4 calcium, ACh EC80 antagonist mode; active compounds read low. 64,000 compounds, 3.4% hits. B-score at 10 µM;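 active = calcium fluorescence response, raw or row-and-column corrected B-score, differing from the plate sample mean either way at a set confidence level, mostly lower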
# HePTP inhibitor: inhibitors of human HePTP phosphatase; P35236; recombinant HePTP phosphatase activity, OD absorbance; inhibition, % at 20 µM; 110,000 compounds, 0.64% hits; AID 521; in the data active = inhibition above about 50%;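 note: plate controls were vehicle for no effect and reference inhibitor for full effect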
# M1 antag confirm: M1 muscarinic receptor (rat) antagonism, confirmed; shares compounds with M1 antag; CHO-M1 cells, Fluo-4 calcium, ACh EC80 antagonism; active compounds read low; calcium response (max-min fluorescence) at 10 µM; 1,700 compounds, 43% hits; AID 677;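 active = calcium response below the same-plate mean of wells given acetylcholine alone at its 80%-effect dose, minus 3 SD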;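 note: raw fluorescence intensity difference in arbitrary instrument units and not normalized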
# mGluR4 antag: acts on human mGluR4 in M1 antagonist selectivity test; 1,700 compounds, 0.9% hits; fluorescence response (max-min) at 10 µM; AID 678; shares compounds with M1 antag; CHO-mGluR4 calcium flux, Fluo-4 fluorescence, glutamate EC80; active compounds read low;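 active = fluorescence response below the plate's average for near-maximal glutamate wells, less 3 SD of those wells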;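 note: raw unnormalized fluorescence span taken in the window right after glutamate addition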
# An asterisk follows results filed as active; . = no result shown. This is a sample that favours compounds with a hit; in the whole collection about 8.2% have one here.
SMILES,M1 ag,RORa activator,D1 allo mod,SF-1 act,M1 antag,HePTP inhibitor,M1 antag confirm,mGluR4 antag
O=C1c2cccc3cccc(c23)C(=O)N1CCCN1CCCCC1,.,.,.,.,.,7,.,.
Cc1c(C(=O)N2CCCc3ccccc32)oc2ccc(S(=O)(=O)N3CCOCC3)cc12,0.72,27,0.11,25,-2.2*,1,614,264
CCOC(=O)CCSCC(=O)Nc1nnc(C)s1,-0.25,-3,-0.38,6,-2.4*,-2,603,241
CCOc1cccc(N2C(=O)NC(=O)/C(=C\c3ccc(Sc4ccccc4)o3)C2=O)c1,.,.,.,.,.,11,.,.
Cn1c(-c2ccc3c(c2)OCO3)cnc1NCc1ccccc1,0.077,10,-3.5,68*,-5.3*,1,295*,182
c1ccc(-c2cc3c(N4CCOCC4)ncnc3s2)cc1,-0.37,12,14*,-6,-2.6*,12,497,214
CCOC(=O)c1[nH]c2ccc(Br)cc2c1NC(=O)CCN1CCCCC1,-0.58,-15,-0.75,-10,-15*,3,25*,143*
O=C(COC(=O)C1CCCN1C(=O)Oc1ccccc1)c1ccccc1 (stereo not drawn),.,.,.,.,.,-10,.,.
Cc1ccc(S(=O)(=O)NCCCC(=O)C=[N+]=[N-])cc1,-0.66,22,-0.066,-12,-3.3*,-2,610,240
COc1ccccc1CN1CCN(C(CC(C)C)c2nnnn2Cc2cccs2)CC1 (stereo not drawn),-0.14,4,-1,-1,-2*,10,558*,210
Cn1c(SCc2nc3ccccc3n2CCO)nc2ccccc21,-0.59,-10,0.018,-1,-2.6*,1,647,225
CCCCC(c1nnnn1C1CCCC1)N1CCN(C(=O)c2ccco2)CC1 (stereo not drawn),-0.54,-22,-0.46,-17,-0.18,9,.,.
CCN(CC)C(=O)c1csc(Nc2ccc(C)cc2)n1,-0.51,19,-0.064,-1,-0.041,11,.,.
CN(C)c1ccc(C2C3=C(CCCC3=O)OC3=C2C(=O)CCC3)cc1,-0.16,-10,-0.75,3,-10*,6,400*,216
CCC(=O)Nc1ccc(N2CCN(Cc3ccccc3F)CC2)cc1,0.55,2,-0.81,6,-2.6*,-2,630,226
CCc1cc(OCCOCCN(C)CCO)ccc1Cl,.,.,.,.,.,8,.,.
CCN(CC)CCCNC(=O)c1cc2c(-c3ccc(Cl)cc3)nn(C)c2s1,0.033,24,-1.8,30,-6.6*,-4,419,220
Cc1ccc(NC2=NC3(CCCCC3)N=C(N)N2)cc1,.,.,.,.,.,5,.,.
Cc1nc(N2CCCC2)c2nnn(Cc3ccccc3Cl)c2n1,-0.61,-6,.,-3,-0.96,-2,.,.
C=CCSc1nc(N)c(C(=O)Nc2ccccc2C)cc1C(N)=O,0.6,-4,-0.32,-5,-3*,-11,614,248
CC1(C)Cc2c(sc3nc(SCCOc4ccccc4)n(Cc4ccccc4)c(=O)c23)CO1,.,.,.,.,.,-12,.,.
Cc1ccc(S(=O)(=O)N(CC(=O)N2CCC(C(N)=O)CC2)c2cccc(C(F)(F)F)c2)cc1,-0.3,-20,-0.95,-4,-7.3*,6,624,217
O=C(CCS(=O)(=O)c1cccc2nsnc12)N1CCN(Cc2ccc3c(c2)OCO3)CC1,-0.51,-5,1,1,-2.5*,-4,473,221
CCOC(=O)c1cnc2ccccc2c1NCCO,1.3,-7,0.56,0,-2.9*,-3,409*,212
COc1ccccc1N(CC(=O)N1CCCCCC1)S(C)(=O)=O,-0.0043,.,-0.0036,.,0.2,-2,.,.
SMILES,M1 ag,RORa activator,D1 allo mod,SF-1 act,M1 antag,HePTP inhibitor,M1 antag confirm,mGluR4 antag
O=C(NCc1cccnc1)NC1(C(F)(F)F)Oc2ccc(Cl)cc2O1 (stereo not drawn),-0.1,4,.,-17,-1.6*,5,410*,246
CCOC(=O)Cn1c(=N)n(CCOc2cccc(C)c2)c2ccccc21,-1.5,-12,-0.93,4,-0.8*,16,603,229
COc1ccccc1NCN1C(=O)CSC1=O,.,.,.,.,.,2,.,.
C=CCc1ccc(OCC(O)CN2CCCCC2C)c(OC)c1 (stereo not drawn),0.046,14,.,20,-2.5*,1,574,238
O=S(=O)(/N=S1/CC=CCN1S(=O)(=O)c1ccccc1)c1ccccc1 (stereo not drawn),-1.4,-8,0.061,-17,-2.1*,7,666,243
CC(C)C(NC(=O)C1CCCCC1)C(=O)Nc1ccncc1 (stereo not drawn),-0.32,4,-1.2,-1,-0.026,-1,.,.
CC(=O)c1ccc(C(C)(C)c2ccc(C(C)=O)s2)s1,-0.01,-9,-0.2,-9,-2.6*,6,518*,263
CCOC(=O)C1CCCN(c2c(NCCCN(CC)c3cccc(C)c3)c(=O)c2=O)C1 (stereo not drawn),-0.027,-28,.,0,-5.2*,3,566,225
NC(=O)c1ccc(F)cc1,-0.24,9,-0.57,0,0.00045,12,.,.
CCc1nnc(NCC(=O)N2CCc3ccccc32)s1,0.59,13,.,23,-4.8*,1,605,254
CCC(C)(C(=O)Nc1ccc2c(c1)OCCO2)N(C(C)=O)c1ccc(C(N)=O)cc1 (stereo not drawn),-0.075,-8,-0.13,-1,0.65,9,.,.
CCC(C(=O)Nc1cc([N+](=O)[O-])ccc1OC)c1ccccc1 (stereo not drawn),.,.,.,.,.,5,.,.
COC(=O)c1[nH]c2cccc(OC)c2c1NC(=O)CCN1CC(C)CC(C)C1 (stereo not drawn),0.59,13,.,3,-3.4*,9,584,266
Cc1ccc(-c2nc3ccccc3o2)cc1NC(=O)c1ccco1,.,.,.,.,.,8,.,.
COc1ccc(C2CC(c3ccc(Cl)cc3Cl)n3nc(N)nc3N2)cc1 (stereo not drawn),-0.81,6,1.2,4,-0.092,8,.,.
c1ccc(-c2nnc(-c3ccccn3)nc2-c2ccccc2)cc1,.,.,.,.,.,0,.,.
CC1(C)CC(=O)CC(=Nc2ccccc2N)C1,.,.,.,.,.,6,.,.
O=C(c1ccccc1)c1ccc(OCC(O)CN2CCCCC2)cc1 (stereo not drawn),0.044,10,-0.22,20,-2.2*,2,381*,264

# High-throughput results from PubChem BioAssay.
